Assay results published in ChEMBL document CHEMBL1157882, “Novel 2-[(benzylamino)methyl]pyrrolidine-3,4-diol derivatives as alpha-mannosidase inhibitors and with antitumor activities against hematological and solid malignancies” (Bioorg Med Chem, 2010).
Calls of active or inactive are those of the source. No cut-off for these calls is given here.

Key:
[1] = tested on: Oryza sativa; assay: Inhibition of alpha-glucosidase from rice at 1 mM at pH 4
Outline: (§1)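 Glycosidase panel of commercial enzymes assayed at each enzyme's optimal pH with compound at 1 mM; percentage inhibition of enzyme activity calculated.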

[2] = target: Glucoamylase (Aspergillus niger) (UniProt P69328); assay: Inhibition of amyloglucosidase from Aspergillus niger at 1 mM at pH 5; outline: as §1
[3] = tested on: Prunus dulcis; assay: Inhibition of beta-glucosidase from almond at 1 mM at pH 5; outline: as §1
[4] = tested on: Canavalia ensiformis; assay: Inhibition of alpha-mannosidase from jack bean at 1 mM at pH 5; outline: as §1
[5] = Inhibition of alpha-mannosidase from jack bean at pH 5; parameters: species or system Canavalia ensiformis
[6] = tested on: Helix pomatia; assay: Inhibition of beta-mannosidase from snail at pH 4; parameters: concentration or dose not given beside the values; conditions: concentration not given here
[7] = tested on: Aspergillus niger; assay: Inhibition of beta-xylosidase from Aspergillus niger at pH 5; parameters: concentration or dose not given beside the values; conditions: concentration not given here
[8] = tested on: Canavalia ensiformis; assay: Inhibition of beta-N-acetylglucosaminidase from jack bean at pH 5; parameters: concentration or dose not given beside the values; conditions: concentration not given here
[9] = species on record: Bos taurus; assay: Inhibition of beta-N-acetylglucosaminidase from bovine kidney at pH 4; parameters: concentration or dose not given beside the values; conditions: concentration not given here
[10] = tested on: U-266; assay: Cytotoxicity against human U266 cells after 72 hrs by colorimetric assay; format: functional, cell-based
Outline: (§2)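 Cells grown in McCoy's medium (adherent lines) or RPMI-1640 (U266), each with 10% FBS, L-glutamine and antibiotics, at 37 °C in 5% CO₂. Compound dissolved as a 100 mM DMSO stock, final DMSO ≤0.4%. Cells were exposed for 72 h across a 10^-2 to 400 µM range. Viability was read by CellTiter 96 Aqueous (2–4 h incubation, absorbance 490 nm). Triplicate wells; IC50 from curve fitting.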

[11] = tested on: Jurkat; assay: Cytotoxicity against human Jurkat cells after 72 hrs by colorimetric assay; format: functional, cell-based
[12] = Cytotoxicity against human U87 cells after 72 hrs by colorimetric assay; format: functional, cell-based, U-87MG ATCC; outline: as §2
[13] = tested on: PC-3; assay: Cytotoxicity against human PC3 cells after 72 hrs by colorimetric assay; format: functional, cell-based; outline: as §2
[14] = tested on: A549; assay: Cytotoxicity against human A549 cells after 72 hrs by colorimetric assay; format: functional, cell-based; outline: as §2
[15] = tested on: MCF7; assay: Cytotoxicity against human MCF7 cells after 72 hrs by colorimetric assay; format: functional, cell-based; outline: as §2
[16] = tested on: MDA-MB-231; assay: Cytotoxicity against human MDA-MB-231 cells after 72 hrs by colorimetric assay; format: functional, cell-based; outline: as §2
[17] = tested on: BT-474; assay: Cytotoxicity against human BT474 cells after 72 hrs by colorimetric assay; format: functional, cell-based; outline: as §2
[18] = tested on: SK-BR-3; assay: Cytotoxicity against human SKBR3 cells after 72 hrs by colorimetric assay; format: functional, cell-based; outline: as §2
[19] = target: T1, Tissue alpha-L-fucosidase (Bos taurus) (UniProt Q2KIM0); assay: Inhibition of alpha-L-fucosidase from bovine kidney at 1 mM at pH 6; outline: as §1
T1 sequence (whole entry): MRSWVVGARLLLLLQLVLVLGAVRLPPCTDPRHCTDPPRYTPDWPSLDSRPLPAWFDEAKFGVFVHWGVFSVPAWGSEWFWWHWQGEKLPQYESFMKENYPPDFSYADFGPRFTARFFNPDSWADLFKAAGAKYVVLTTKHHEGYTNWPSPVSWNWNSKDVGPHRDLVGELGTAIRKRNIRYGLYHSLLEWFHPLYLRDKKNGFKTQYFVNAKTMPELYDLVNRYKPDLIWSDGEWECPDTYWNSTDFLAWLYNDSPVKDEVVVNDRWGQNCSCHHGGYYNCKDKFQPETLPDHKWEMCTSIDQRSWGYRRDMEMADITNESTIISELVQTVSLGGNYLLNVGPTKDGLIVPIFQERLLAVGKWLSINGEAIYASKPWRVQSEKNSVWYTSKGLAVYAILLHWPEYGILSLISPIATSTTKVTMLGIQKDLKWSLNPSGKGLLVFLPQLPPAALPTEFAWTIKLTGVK

[20] = target: Alpha-galactosidase (Coffea arabica) (UniProt Q42656); assay: Inhibition of alpha-galactosidase from coffee beans at 1 mM at pH 6; outline: as §1
[21] = target: Beta-galactosidase (Escherichia coli) (UniProt Q8VNN2); assay: Inhibition of beta-galactosidase from Escherichia coli at 1 mM at pH 7; outline: as §1
[22] = target: T2, Beta-galactosidase (Aspergillus oryzae) (UniProt Q2U7N3); assay: Inhibition of beta-galactosidase from Aspergillus oryzae at 1 mM at pH 4; outline: as §1
T2 sequence (whole entry): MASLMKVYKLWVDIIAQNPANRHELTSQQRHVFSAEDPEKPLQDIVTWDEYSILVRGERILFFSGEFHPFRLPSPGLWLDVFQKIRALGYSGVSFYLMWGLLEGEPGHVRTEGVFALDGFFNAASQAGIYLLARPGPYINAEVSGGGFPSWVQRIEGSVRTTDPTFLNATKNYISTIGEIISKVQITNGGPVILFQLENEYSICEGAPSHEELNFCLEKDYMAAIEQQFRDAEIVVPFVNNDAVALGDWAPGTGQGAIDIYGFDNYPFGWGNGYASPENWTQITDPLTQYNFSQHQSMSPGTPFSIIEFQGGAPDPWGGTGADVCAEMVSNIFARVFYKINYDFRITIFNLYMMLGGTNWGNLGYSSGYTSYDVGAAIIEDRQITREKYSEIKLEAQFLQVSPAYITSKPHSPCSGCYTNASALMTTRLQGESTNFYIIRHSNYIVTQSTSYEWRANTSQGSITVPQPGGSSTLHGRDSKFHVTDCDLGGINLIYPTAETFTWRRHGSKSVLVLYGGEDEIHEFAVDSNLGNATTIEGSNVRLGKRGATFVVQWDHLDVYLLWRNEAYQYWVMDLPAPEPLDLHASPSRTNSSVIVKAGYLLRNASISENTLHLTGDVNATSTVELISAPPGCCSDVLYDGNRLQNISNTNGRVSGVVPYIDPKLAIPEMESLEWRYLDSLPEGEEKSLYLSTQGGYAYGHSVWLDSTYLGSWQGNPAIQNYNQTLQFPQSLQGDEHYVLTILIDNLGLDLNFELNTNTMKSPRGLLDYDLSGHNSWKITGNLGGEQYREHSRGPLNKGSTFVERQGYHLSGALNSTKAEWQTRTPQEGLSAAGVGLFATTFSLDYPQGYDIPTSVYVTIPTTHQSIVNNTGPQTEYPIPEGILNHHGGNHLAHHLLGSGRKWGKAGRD

[23] = tested on: Saccharomyces cerevisiae; assay: Inhibition of alpha-glucosidase from yeast at 1 mM at pH 7; outline: as §1
[24] = tested on: Jurkat; assay: Cytotoxicity in human Jurkat cells overexpressing Bcl2 assessed as cell death at 40 uM after 72 hrs by propidium iodide-staining based flow cytometry; format: functional
Outline: (§3)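 Jurkat T cells stably overexpressing Bcl-2, plus vector controls, in RPMI-1640 with 10% FBS. Seeded at 4×10⁴ per well and treated for 72 h with 40 µM etoposide, 2 µM doxorubicin or 50 µM compound. Dead cells counted by propidium iodide staining and flow cytometry; means of triplicates with SD.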

[25] = tested on: Jurkat; assay: Cytotoxicity in human Jurkat cells overexpressing Bcl2 assessed as cell death at 2 uM after 72 hrs by propidium iodide-staining based flow cytometry; format: functional; outline: as §3
[26] = Homo sapiens, U-266, 72 h, read-out: IC50
[27] = Homo sapiens, Jurkat, 72 h, read-out: IC50
[28] = Homo sapiens, U-87 MG, 72 h, read-out: IC50
[29] = Homo sapiens, PC-3, 72 h, read-out: IC50
[30] = Homo sapiens, A549, 72 h, read-out: IC50
[31] = Homo sapiens, MCF7, 72 h, read-out: IC50
[32] = Homo sapiens, MDA-MB-231, 72 h, read-out: IC50
[33] = Homo sapiens, BT-474, 72 h, read-out: IC50
[34] = Homo sapiens, SK-BR-3, 72 h, read-out: IC50

Chain of Beta-galactosidase (Escherichia coli) (Q8VNN2 whole entry, looked up): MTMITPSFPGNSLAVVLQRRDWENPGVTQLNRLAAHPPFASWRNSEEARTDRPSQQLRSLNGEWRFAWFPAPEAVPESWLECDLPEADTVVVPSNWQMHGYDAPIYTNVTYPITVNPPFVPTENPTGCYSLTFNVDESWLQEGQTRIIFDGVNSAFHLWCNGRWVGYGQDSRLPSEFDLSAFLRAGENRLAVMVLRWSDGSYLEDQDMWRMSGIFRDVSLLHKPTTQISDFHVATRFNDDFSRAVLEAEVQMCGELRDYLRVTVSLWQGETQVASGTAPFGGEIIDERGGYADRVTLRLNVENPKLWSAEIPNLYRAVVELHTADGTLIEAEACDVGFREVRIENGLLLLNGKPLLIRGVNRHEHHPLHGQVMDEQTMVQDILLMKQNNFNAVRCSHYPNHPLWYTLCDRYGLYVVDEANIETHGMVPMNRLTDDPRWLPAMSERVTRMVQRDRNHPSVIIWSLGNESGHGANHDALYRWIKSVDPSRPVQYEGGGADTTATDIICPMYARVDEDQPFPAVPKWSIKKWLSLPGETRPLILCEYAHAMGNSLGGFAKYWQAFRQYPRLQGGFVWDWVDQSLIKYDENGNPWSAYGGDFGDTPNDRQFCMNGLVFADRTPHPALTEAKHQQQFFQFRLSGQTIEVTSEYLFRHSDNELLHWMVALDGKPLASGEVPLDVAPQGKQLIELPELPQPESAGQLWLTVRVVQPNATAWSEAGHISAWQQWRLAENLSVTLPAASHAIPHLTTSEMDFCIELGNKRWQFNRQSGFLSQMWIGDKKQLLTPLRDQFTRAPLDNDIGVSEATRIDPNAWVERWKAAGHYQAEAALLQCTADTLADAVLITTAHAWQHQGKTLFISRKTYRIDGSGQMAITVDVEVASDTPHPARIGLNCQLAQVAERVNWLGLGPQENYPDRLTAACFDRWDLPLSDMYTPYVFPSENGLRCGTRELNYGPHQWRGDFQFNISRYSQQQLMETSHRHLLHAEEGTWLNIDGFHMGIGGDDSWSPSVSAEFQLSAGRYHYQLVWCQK
Chain of Glucoamylase (Aspergillus niger) (P69328 whole entry): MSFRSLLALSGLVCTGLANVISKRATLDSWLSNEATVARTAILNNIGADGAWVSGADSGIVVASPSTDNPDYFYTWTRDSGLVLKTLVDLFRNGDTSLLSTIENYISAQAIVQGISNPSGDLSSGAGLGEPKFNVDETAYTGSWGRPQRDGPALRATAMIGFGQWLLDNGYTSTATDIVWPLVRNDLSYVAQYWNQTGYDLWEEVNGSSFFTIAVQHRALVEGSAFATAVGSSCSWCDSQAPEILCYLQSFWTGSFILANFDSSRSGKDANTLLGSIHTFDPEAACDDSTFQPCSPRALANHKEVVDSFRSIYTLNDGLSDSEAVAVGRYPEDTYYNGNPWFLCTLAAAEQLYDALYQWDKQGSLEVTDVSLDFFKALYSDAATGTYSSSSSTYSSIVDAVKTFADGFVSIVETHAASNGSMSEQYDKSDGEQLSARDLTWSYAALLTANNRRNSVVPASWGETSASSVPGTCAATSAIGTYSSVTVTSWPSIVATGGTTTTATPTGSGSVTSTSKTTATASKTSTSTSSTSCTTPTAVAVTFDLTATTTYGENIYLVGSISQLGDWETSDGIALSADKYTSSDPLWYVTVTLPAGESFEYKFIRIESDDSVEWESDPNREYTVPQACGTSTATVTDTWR
Chain of Alpha-galactosidase (Coffea arabica) (Q42656 16-378 limits assumed): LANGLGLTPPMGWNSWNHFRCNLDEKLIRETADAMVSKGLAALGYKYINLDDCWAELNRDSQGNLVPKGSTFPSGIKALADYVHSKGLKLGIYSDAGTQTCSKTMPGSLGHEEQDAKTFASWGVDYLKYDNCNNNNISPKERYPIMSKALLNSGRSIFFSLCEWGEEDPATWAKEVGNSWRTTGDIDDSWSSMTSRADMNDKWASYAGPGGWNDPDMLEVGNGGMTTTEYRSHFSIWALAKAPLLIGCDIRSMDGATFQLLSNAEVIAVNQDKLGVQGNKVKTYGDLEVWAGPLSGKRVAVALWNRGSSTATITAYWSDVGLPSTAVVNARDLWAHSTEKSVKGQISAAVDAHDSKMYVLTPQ

Structure (SMILES): OC[C@H](NC[C@H]1NC[C@H](O)[C@@H]1O)c1ccc(-c2ccsc2)cc1
- inhibition [1]: < 10%
- inhibition [2]: < 10%
- inhibition [3]: 36%
- inhibition [4]: 97%
- IC50 [5]: 1.1 µM
- Ki [5]: 0.8 µM
- inhibition [6]: < 10%
- inhibition [7]: 50%
- inhibition [8]: < 10%
- inhibition [9]: < 10%
- IC50 ([10]; u-266): Not Active
- IC50 ([11]; jurkat): Not Active
- IC50 ([12]; u-87mg atcc): Not Active
- IC50 ([13]; pc-3): Not Active
- IC50 ([14]; a549): Not Active
- IC50 ([15]; mcf7): Not Active
- IC50 ([16]; mda-mb-231): Not Active
- IC50 ([17]; bt-474): Not Active
- IC50 ([18]; sk-br-3): Not Active
- inhibition [19]: < 10%
- inhibition [20]: < 10%
- inhibition [21]: < 10%
- inhibition [22]: < 10%
- inhibition [23]: < 10%

Structure (SMILES): OC[C@H](NC[C@H]1NC[C@H](O)[C@@H]1O)c1ccc(OCc2ccccc2)cc1
- inhibition [1]: < 10%
- inhibition [2]: < 10%
- inhibition [3]: 40%
- inhibition [4]: 99%
- IC50 [5]: 1.4 µM
- Ki [5]: 0.6 µM
- inhibition [6]: < 10%
- inhibition [7]: 45%
- inhibition [8]: < 10%
- inhibition [9]: < 10%
- IC50 ([10]; u-266): Not Active
- IC50 ([11]; jurkat): Not Active
- IC50 ([12]; u-87mg atcc): Not Active
- IC50 ([13]; pc-3): Not Active
- IC50 ([14]; a549): Not Active
- IC50 ([15]; mcf7): Not Active
- IC50 ([16]; mda-mb-231): Not Active
- IC50 ([17]; bt-474): Not Active
- IC50 ([18]; sk-br-3): Not Active
- inhibition [19]: < 10%
- inhibition [20]: < 10%
- inhibition [21]: < 10%
- inhibition [22]: < 10%
- inhibition [23]: 45%

Structure (SMILES): COc1cc([C@@H]2c3cc4c(cc3[C@@H](O[C@@H]3O[C@@H]5CO[C@@H](C)O[C@H]5[C@H](O)[C@H]3O)[C@H]3COC(=O)[C@H]23)OCO4)cc(OC)c1O
- Activity [24]: inactive

Structure (SMILES): COc1ccc([C@H](CO)NC[C@H]2NC[C@H](O)[C@@H]2O)cc1
- inhibition [1]: < 10%
- inhibition [2]: < 10%
- inhibition [3]: 62%
- inhibition [4]: 98%
- IC50 [5]: 0.8 µM
- Ki [5]: 0.5 µM
- inhibition [6]: < 10%
- inhibition [7]: 28%
- inhibition [8]: < 10%
- inhibition [9]: < 10%
- IC50 [10, 26]: > 200 µM
- IC50 [11, 27]: > 200 µM
- IC50 [12, 28]: > 200 µM
- IC50 [13, 29]: > 200 µM
- IC50 [14, 30]: > 200 µM
- IC50 [15, 31]: > 200 µM
- IC50 [16, 32]: > 200 µM
- IC50 [17, 33]: > 200 µM
- IC50 [18, 34]: > 200 µM
- inhibition [19]: < 10%
- inhibition [20]: < 10%
- inhibition [21]: < 10%
- inhibition [22]: < 10%
- inhibition [23]: 41%

Structure (SMILES): COc1cccc2c1C(=O)c1c(O)c3c(c(O)c1C2=O)C[C@@](O)(C(=O)CO)C[C@@H]3O[C@H]1C[C@H](N)[C@H](O)[C@H](C)O1
- Activity [25]: inactive

Structure (SMILES): OC[C@H](NC[C@H]1NC[C@H](O)[C@@H]1O)c1ccc(-c2ccccc2)cc1
- inhibition [1]: < 10%
- inhibition [2]: < 10%
- inhibition [3]: 20%
- inhibition [4]: 99%
- IC50 [5]: 1.4 µM
- Ki [5]: 0.9 µM
- inhibition [6]: < 10%
- inhibition [7]: 50%
- inhibition [8]: < 10%
- inhibition [9]: < 10%
- IC50 [10, 26]: > 200 µM
- IC50 [11, 27]: > 200 µM
- IC50 [12, 28]: > 200 µM
- IC50 [13, 29]: > 200 µM
- IC50 [14, 30]: > 200 µM
- IC50 [15, 31]: > 200 µM
- IC50 [16, 32]: > 200 µM
- IC50 [17, 33]: > 200 µM
- IC50 [18, 34]: > 200 µM
- inhibition [19]: < 10%
- inhibition [20]: < 10%
- inhibition [21]: < 10%
- inhibition [22]: < 10%
- inhibition [23]: 24%

Structure (SMILES): C=CCOc1ccc([C@H](CO)NC[C@H]2NC[C@H](O)[C@@H]2O)cc1
- inhibition [1]: < 10%
- inhibition [2]: < 10%
- inhibition [3]: 72%
- inhibition [4]: 99%
- IC50 [5]: 0.9 µM
- Ki [5]: 0.5 µM
- inhibition [6]: < 10%
- inhibition [7]: 28%
- inhibition [8]: < 10%
- inhibition [9]: < 10%
- IC50 [10, 26]: > 200 µM
- IC50 [11, 27]: > 200 µM
- IC50 [12, 28]: > 200 µM
- IC50 [13, 29]: > 200 µM
- IC50 [14, 30]: > 200 µM
- IC50 [15, 31]: > 200 µM
- IC50 [16, 32]: > 200 µM
- IC50 [17, 33]: > 200 µM
- IC50 [18, 34]: > 200 µM
- inhibition [19]: < 10%
- inhibition [20]: < 10%
- inhibition [21]: < 10%
- inhibition [22]: < 10%
- inhibition [23]: 41%
